Reference: PubChem BioAssay
A number with no mark means an inactive call. Some of the results follow. The source made the active and inactive calls.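 Rule for the calls, unless noted: active = potentiation averaged over duplicate wells exceeding buffer-only control mean by more than 3 SD; inactive = the rest.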

Assays:
[1] = thallium flux activation in parental CHO cells, counter-screen for KCNQ1 potentiator project (AID 493006;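 active = duplicate-averaged activation above buffer control mean plus 5 SD of those controls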;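 for activation: fluorescence ratio of max minus min over baseline after K+ and Tl+ depolarization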); details: parental CHO-K1 cells, FluxOR thallium flux, at 10 µM; stronger effect = higher value
Procedure, shortened: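 Material: untransfected host CHO-K1 cells with FluxOR thallium dye. Timing: overnight 37 °C plating, 90 min RT dye, 20 min compound. Detection: kinetic FluxOR fluorescence, 10 s baseline, 110 s after stimulus. Read-out basis: max-minus-min fluorescence over baseline, percent of buffer-to-R-L3 span. Replicates: duplicate wells per compound, percent values averaged.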

[2] = target: Potassium voltage-gated channel subfamily KQT member 1 (Homo sapiens) (UniProt P51787); assay: KCNQ1 potassium channel potentiators, confirmation, FluxOR thallium flux, CHO cells, duplicates (AID 493007); details: KCNQ1 cell line, FluxOR thallium flux fluorescence, at 10 µM; stronger effect = higher value, % of reference activator effect, buffer zero;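 for outcome: cells depolarized by a potassium plus thallium sulfate stimulus after compound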
Procedure, shortened: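 Test system – KCNQ1-expressing CHO cell line · Incubation – FluxOR dye loading 90 min, compound exposure 20 min, room temperature · Detection – FluxOR Tl+ flux fluorescence, 10 s baseline plus 110 s recording · Controls – buffer-only wells as 0% and R-L3 activator as 100%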

[3] = target: Potassium voltage-gated channel subfamily KQT member 1 (Homo sapiens) (UniProt P51787); assay: KCNQ1 channel current potentiators, confirmation, orthogonal assay for KCNQ1 potentiator project, IonWorks patch clamp, KCNQ1-CHO cells (AID 493184;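 active = current rise at least 3 SD above the untreated control mean in each of two repeat wells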); details: automated patch clamp current, at 10 µM; stronger effect = higher value
Procedure, shortened: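 Read-out: Percent current increase versus pre-compound level | Assay system: CHO cells carrying KCNQ1 | Measured by: Automated perforated-patch electrophysiology | Medium: External bath solution at pH 7.4 | Dosing: One dose, 10 µM final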

[4] = target: Potassium voltage-gated channel subfamily KQT member 2 (Rattus norvegicus) (UniProt O88943); assay: rat KCNQ2 channel potentiation, selectivity assay for KCNQ1 potentiator project, KCNQ2-CHO-K1 cells (AID 493009;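 active = mean duplicate potentiation above the buffer control mean plus 5 SD of buffer wells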;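 note: assay conditions were tuned for KCNQ1 rather than KCNQ2 modulators; signal is max minus min fluorescence divided by baseline after thallium stimulus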); details: FluxOR thallium flux fluorescence, at 10 µM; stronger effect = higher value, scaled: buffer 0, activator control 100
[5] = target: T1, Potassium voltage-gated channel subfamily E member 1 (Homo sapiens) + Potassium voltage-gated channel subfamily KQT member 1 (Homo sapiens) (UniProt P15382+P51787); assay: KCNQ1/KCNE1 complex potentiators, confirmation, selectivity assay for KCNQ1 potentiator project, thallium flux, CHO-K1 KCNQ1/E1 cells (AID 493186;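 active = mean duplicate activation above the buffer control mean plus 5 SD of those controls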); details: FluxOR thallium flux, at 10 µM; stronger effect = higher value
Procedure, shortened: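 Test system: CHO-K1 cells with KCNQ1/E1; dosing: one test concentration; signal: FluxOR Tl+ flux fluorescence, kinetic read; incubation: 90-min dye loading then 20-min compound exposure, both at room temperature; read-out basis: percent of R-L3 effect over buffer; replication: duplicate wells per compound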

[6] = target: Potassium voltage-gated channel subfamily KQT member 1 (Homo sapiens) (UniProt P51787); assay: KCNQ1 potassium channel inhibitors, confirmation, cell-based, Tl flux, duplicate (AID 588353;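 active = primary screen active, with duplicate mean exceeding buffer control mean plus 3 SD of buffer wells, cut at about 28% in these data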;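 note: 0% = buffer control ratio and 100% = XE991 inhibitor control ratio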); details: KCNQ1 cell line, FluxOR thallium flux fluorescence, at 10 µM, stronger effect = higher value
Procedure, shortened: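 Material: stable KCNQ1-expressing CHO cell line. Incubation: compound exposure 20 min at room temperature. Replication: duplicates, mean used. Control set: buffer and XE991. Evaluation: percent inhibition relative to buffer and XE991. Reagent: Tl2SO4 plus K2SO4 stimulus, each 12.5 mM in 5x stock. Measured by: thallium-sensitive FluxOR dye fluorescence.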

[7] = thallium flux effects in parental CHO cells, counter-screen for KCNQ1 inhibitor project, cell-based, Tl flux (AID 588366;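 active = mean of duplicate thallium-flux fluorescence ratios in parental host cells more than 5 SD below the buffer control mean, cut at about 0.38 in these data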;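 note: ratio is peak minus minimum fluorescence divided by baseline fluorescence; actives read low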); details: parental CHO-K1, FluxOR thallium flux fluorescence ratio; at 10 µM; stronger effect = lower value; zero means no signal rise above baseline
Procedure, shortened: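 material = parental CHO-K1 cells lacking KCNQ1 channel expression | schedule = FluxOR dye loading 90 min, compound exposure 20 min, room temperature | technique = kinetic Tl+ flux fluorescence with FluxOR dye | controls = assay buffer-only wells as negative controls | replicates = each compound tested in duplicate wells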

[8] = target: Potassium voltage-gated channel subfamily KQT member 1 (Homo sapiens) (UniProt P51787); assay: KCNQ1 channel inhibitors, confirmation, orthogonal assay, cell-based, automated electrophysiology (AID 624120;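 active = KCNQ1 current drop exceeding 3 SD of negative control wells, seen in both duplicate runs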); details: KCNQ1-CHO cells, automated patch clamp current; at 10 µM
Procedure, shortened: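 System: KCNQ1-expressing CHO cells; Medium: external buffer at pH 7.4; Probe or stimulus: 2,000 ms voltage steps to +40 mV from -80 mV; Compound: 10 µM final, single dose; Technique: automated perforated-patch voltage clamp using amphotericin B; Measure: percent change in steady-state +40 mV current, post- versus pre-compound; Benchmarks: negative controls; Replication: duplicates.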

[9] = target: Potassium voltage-gated channel subfamily KQT member 2 (Rattus norvegicus) (UniProt O88943); assay: KCNQ2 channel inhibition, selectivity assay for KCNQ1 inhibitor project, cell-based (AID 651746;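 active = mean percent inhibition of the KCNQ2 thallium signal more than 5 SD above the buffer-only control wells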); details: KCNQ2 cells, FluxOR thallium flux fluorescence, at 10 µM; stronger effect = higher value
[10] = target: T1, Potassium voltage-gated channel subfamily E member 1 (Homo sapiens) + Potassium voltage-gated channel subfamily KQT member 1 (Homo sapiens); assay: KCNQ1/KCNE1 channel inhibition, selectivity assay for KCNQ1 inhibitor project, CHO-K1 cells, thallium flux, FluxOR (AID 652147;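 active = mean percent inhibition of duplicate wells above the buffer-only control mean plus 3 SD of those controls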); details: FluxOR thallium flux fluorescence, at 10 µM; stronger effect = higher value
Procedure, shortened: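 Assay system: KCNQ1/KCNE1 cells | Timing: FluxOR dye loading 90 min, compound exposure 20 min, both room temperature | Detection: Kinetic FluxOR thallium-sensitive fluorescence, 1 Hz sampling, 150 s post-stimulus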

Sequence of Potassium voltage-gated channel subfamily KQT member 2 (Rattus norvegicus) (O88943 whole entry, looked up): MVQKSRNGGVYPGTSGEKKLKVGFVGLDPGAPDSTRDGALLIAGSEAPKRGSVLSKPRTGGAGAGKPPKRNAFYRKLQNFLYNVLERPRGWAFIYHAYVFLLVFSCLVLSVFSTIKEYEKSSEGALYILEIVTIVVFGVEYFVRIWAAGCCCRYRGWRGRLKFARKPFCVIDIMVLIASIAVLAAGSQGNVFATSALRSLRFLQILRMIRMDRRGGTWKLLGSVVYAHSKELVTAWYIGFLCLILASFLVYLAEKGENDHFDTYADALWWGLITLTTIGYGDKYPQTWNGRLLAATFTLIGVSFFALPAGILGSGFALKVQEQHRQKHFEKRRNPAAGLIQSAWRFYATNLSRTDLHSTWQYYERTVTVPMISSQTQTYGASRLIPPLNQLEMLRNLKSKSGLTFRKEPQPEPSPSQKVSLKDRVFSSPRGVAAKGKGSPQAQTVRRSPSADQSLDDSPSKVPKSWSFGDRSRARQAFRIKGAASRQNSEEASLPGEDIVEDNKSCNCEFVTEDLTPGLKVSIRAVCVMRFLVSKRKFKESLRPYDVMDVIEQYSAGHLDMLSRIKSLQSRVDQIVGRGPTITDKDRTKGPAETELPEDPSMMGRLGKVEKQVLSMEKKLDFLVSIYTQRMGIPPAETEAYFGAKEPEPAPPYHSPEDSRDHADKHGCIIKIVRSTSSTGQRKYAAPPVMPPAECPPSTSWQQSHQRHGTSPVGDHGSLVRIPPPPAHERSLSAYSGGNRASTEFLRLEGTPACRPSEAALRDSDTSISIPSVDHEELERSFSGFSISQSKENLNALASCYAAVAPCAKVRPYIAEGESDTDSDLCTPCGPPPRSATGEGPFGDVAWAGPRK
Sequence of Potassium voltage-gated channel subfamily KQT member 1 (Homo sapiens) (P51787 whole entry, looked up): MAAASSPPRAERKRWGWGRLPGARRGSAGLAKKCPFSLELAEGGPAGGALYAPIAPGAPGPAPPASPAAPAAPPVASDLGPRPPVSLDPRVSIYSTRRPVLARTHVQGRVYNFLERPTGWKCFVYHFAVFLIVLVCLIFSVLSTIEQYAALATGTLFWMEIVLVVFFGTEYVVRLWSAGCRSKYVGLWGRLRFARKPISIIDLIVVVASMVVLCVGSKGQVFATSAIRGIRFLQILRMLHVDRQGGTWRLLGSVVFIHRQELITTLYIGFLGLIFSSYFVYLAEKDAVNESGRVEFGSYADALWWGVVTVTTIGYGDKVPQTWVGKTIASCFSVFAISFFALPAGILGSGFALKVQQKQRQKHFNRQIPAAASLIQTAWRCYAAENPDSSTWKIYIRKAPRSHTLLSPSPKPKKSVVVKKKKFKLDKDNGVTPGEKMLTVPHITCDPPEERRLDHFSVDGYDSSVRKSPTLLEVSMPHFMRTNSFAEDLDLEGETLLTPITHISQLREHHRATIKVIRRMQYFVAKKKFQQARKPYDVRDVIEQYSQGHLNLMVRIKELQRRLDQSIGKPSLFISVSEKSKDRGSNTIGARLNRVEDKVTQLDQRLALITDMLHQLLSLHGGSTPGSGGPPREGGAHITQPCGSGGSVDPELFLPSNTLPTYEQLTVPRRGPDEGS
T1 sequence (P51787 whole entry, looked up): as the sequence (P51787 whole entry, looked up) above

For `N=C1/C(=C\c2ccc(-c3cccc(Cl)c3)o2)C(=O)N=C2SC=C(c3ccccc3)N12`, the outcome [1] was “inactive”, the potentiation [2] was 29% (active) and the outcome [3] was “inactive”.
With `Cc1ccc(Nc2c(-c3ccc(C)o3)nc3cnccn23)cc1` the outcome [1] was “inactive”, the outcome [2] was “inactive” and the outcome [3] was “inactive”.
In the case of `CSc1cccc(NC(=O)CN2C(=O)c3ccccc3S2(=O)=O)c1`, the outcome [1] was “inactive”, the outcome [2] was “inactive” and the outcome [3] was “inactive”.
With `Cc1ccc(-n2c(-c3ccc(Cl)cc3)n[nH]c2=S)c(C)c1` the outcome [1] was “inactive”, the outcome [2] was “inactive” and the outcome [3] was “inactive”.
With `CC(C)(C)c1ccc(-n2nc(C#N)c(Cl)cc2=O)cc1` the outcome [1] was “inactive”, the outcome [2] was “inactive” and the outcome [4] was “inactive”. The outcome [3] was “inactive” and the outcome [5] was “inactive”.
For `Fc1ccc(/C=N/n2c(-c3cccs3)n[nH]c2=S)cc1`, the outcome [1] was “inactive”, the outcome [2] was “inactive” and the outcome [4] was “inactive”. The outcome [3] was “inactive” and the outcome [5] was “inactive”.
With `Cn1c(N/N=C/c2cccs2)cc(=O)n(C)c1=O` the outcome [1] was “inactive”, the outcome [2] was “inactive” and the outcome [3] was “inactive”.
With `CCCCNC(=O)CNC(=O)c1nn(-c2ccc(OC)cc2OC)c(=O)c2ccccc12` the outcome [1] was “inactive”, the outcome [2] was “inactive” and the outcome [3] was “inactive”.
With `Cc1cccc(-n2c(=S)[nH]c3c(oc4ccccc43)c2=O)c1` the activation [1] was 139% (active), the outcome [2] was “inactive” and the outcome [3] was “inactive”.
In the case of `COCC(=O)NC1CC2CCC(C1)N2C(=S)Nc1ccccc1C(=O)OC` (stereo not given), the outcome [1] was “inactive”, the outcome [2] was “inactive” and the outcome [3] was “inactive”.
In the case of `CCOc1cc(S(=O)(=O)Nc2ccc(Cl)cn2)ccc1Cl`, the outcome [1] was “inactive”, the outcome [2] was “inactive” and the outcome [3] was “inactive”.
For `COc1ccc(O)c(C(=O)c2cnn(-c3ccc(Cl)cc3)c2)c1`, the outcome [1] was “inactive”, the outcome [2] was “inactive” and the outcome [3] was “inactive”.
In the case of `O=[N+]([O-])c1ccc(C(O)C(CO)NC(=S)Nc2ccccc2)cc1` (stereo not given), the outcome [1] was “inactive”, the outcome [2] was “inactive” and the outcome [3] was “inactive”.
With `O=C(NC(=S)Nc1nc2c(s1)CCCC2)c1ccc(C(=O)c2ccccc2)cc1` the activation [1] was 138% (active), the potentiation [2] was 30% (active) and the outcome [3] was “inactive”.
With `NC(=O)c1ccc(N2CCNC(=O)C2)c([N+](=O)[O-])c1` the outcome [1] was “inactive”, the outcome [2] was “inactive” and the outcome [3] was “inactive”.
For `CCOc1ccccc1NC1=C(Cl)C(=O)N(c2ccccc2)C1=O`, the outcome [1] was “inactive”, the outcome [2] was “inactive” and the outcome [3] was “inactive”.
With `COc1ccc(/C=C(\NC(=O)c2cccs2)C(=O)N2CCOCC2)cc1OC` the activation [1] was 137% (active), the potentiation [2] was 29.5% (active) and the outcome [3] was “inactive”.
With `CCC1(CC)Cc2ccccc2-c2[nH]c(=S)[nH]c(=O)c21` the outcome [1] was “inactive”, the outcome [2] was “inactive” and the outcome [4] was “inactive”. For the same molecule, the outcome [3] was “inactive” and the outcome [5] was “inactive”.
With `CC(C)COc1ccc(-c2nn(-c3ccccc3)cc2/C=C2/SC(=S)N(CC(=O)O)C2=O)cc1` the outcome [1] was “inactive”, the outcome [2] was “inactive” and the outcome [3] was “inactive”.
With `CCOc1ccc(-n2c(=S)sc3c(=O)n(-c4ccccc4)c(SC)nc32)cc1` the outcome [1] was “inactive”, the outcome [2] was “inactive” and the outcome [3] was “inactive”.
In the case of `O=C(CCSc1ccccc1)Nc1ccc(S(=O)(=O)Nc2ncccn2)cc1`, the outcome [1] was “inactive”, the outcome [2] was “inactive” and the outcome [3] was “inactive”.
For `O=C(Nc1cccc(-c2nnc(-c3ccco3)o2)c1)c1ccccc1`, the outcome [1] was “inactive”, the outcome [2] was “inactive” and the outcome [3] was “inactive”.
For `CC(CNC(=O)COc1ccccc1)OC(=O)Nc1ccc(Cl)c(Cl)c1` (stereo not given), the outcome [1] was “inactive”, the outcome [2] was “inactive” and the outcome [3] was “inactive”.
For `C/C(=N\OCC(=O)Nc1ccc(OC(F)(F)F)cc1)c1ccc2c(c1)OCCO2`, the outcome [1] was “inactive”, the outcome [2] was “inactive” and the outcome [3] was “inactive”.
In the case of `Cc1ccc(C2C(C#N)=C(N)OC3=C2C(=O)CC(C)(C)C3)s1` (stereo not given), the outcome [1] was “inactive”, the outcome [2] was “inactive” and the outcome [4] was “inactive”. For the same molecule, the outcome [3] was “inactive” and the outcome [5] was “inactive”.
In the case of `CN(C)CCCNc1cc(-c2ccccc2)nc2cc(-c3cccc(F)c3)nn12`, the activation [1] was 180% (active), the potentiation [2] was 57% (active) and the outcome [3] was “inactive”.
In the case of `O=C(N1CCOCC1)N1CCC(n2nnc3ccccc32)CC1`, the outcome [1] was “inactive”, the outcome [2] was “inactive” and the outcome [3] was “inactive”.
For `CCOC(=O)CS(=O)(=O)c1nc(-c2ccc(F)cc2)cc(C(F)(F)F)n1`, the outcome [1] was “inactive”, the outcome [2] was “inactive” and the outcome [3] was “inactive”.
For `O=C(CSc1nc(-c2ccccc2)cs1)N1CCc2ccccc21`, the outcome [1] was “inactive”, the outcome [2] was “inactive” and the outcome [3] was “inactive”.
For `CCSc1nsc(NC(=O)Nc2cccc(C(C)=O)c2)n1`, the inhibition [6] was 112% (active), the fluorescence ratio (Tl flux) [7] was 0.514 and the outcome [8] was “inactive”. The outcome [9] was “inactive” and the outcome [10] was “inactive”.
For `COCC(=O)Nc1nnc(SCC(=O)N2C(C)CCCC2C)s1` (stereo not given), the outcome [1] was “inactive”, the outcome [2] was “inactive” and the outcome [3] was “inactive”. The outcome [5] was “inactive”.
For `CC(C)COc1ccc(-c2nn(-c3ccccc3)cc2C(=O)Nc2nccs2)cc1`, the outcome [1] was “inactive”, the outcome [2] was “inactive” and the outcome [3] was “inactive”. The outcome [5] was “inactive”.
For `CN(C(=S)NC(=O)c1ccc(F)cc1)C1CCCCC1`, the activation [1] was 154% (active), the potentiation [2] was 31.5% (active) and the outcome [3] was “inactive”.
For `CCS(=O)(=O)N1Cc2ccccc2CC1C(=O)Nc1cccc(S(=O)(=O)N(C)C)c1` (stereo not given), the outcome [1] was “inactive”, the outcome [2] was “inactive” and the outcome [3] was “inactive”. The outcome [5] was “inactive”.
